ChEMBL document CHEMBL1153971, “Design, synthesis, biological evaluation and molecular modelling studies of novel quinoline derivatives against Mycobacterium tuberculosis” (Bioorg Med Chem, 2009)
≈ marks a conversion by molar mass, not a printed value.

Experiments:
[1] = system: Mycobacterium tuberculosis; assay: Antimycobacterial activity against Mycobacterium tuberculosis H37Rv ATCC 27294 at 6.25 ug/mL by radiometric method; type: functional
[2] = system: Mycobacterium tuberculosis; assay: Antimycobacterial activity against Mycobacterium tuberculosis H37Rv ATCC 27294 assessed as growth index at 6.25 ug/mL after 2 days by radiometric method; type: functional
In short: (§1)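 M. tuberculosis H37Rv (ATCC 27294) in a BACTEC 460 radiometric culture. A single 6.25 µg/mL dose was given on day 1. Growth index was read daily from day 1 to day 9 against an untreated culture and an isoniazid-treated culture under identical conditions. Three independent readings were taken. Compounds were dissolved in DMSO.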

[3] = system: Mycobacterium tuberculosis; assay: Antimycobacterial activity against Mycobacterium tuberculosis H37Rv ATCC 27294 assessed as growth index at 6.25 ug/mL after 7 days by radiometric method; type: functional; in short: as §1
[4] = system: Mycobacterium tuberculosis; assay: Antimycobacterial activity against Mycobacterium tuberculosis H37Rv ATCC 27294 by radiometric method; type: functional
In short: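 MIC against H37Rv by the BACTEC radiometric method. Five concentrations were tested: 6.25, […], 1.56, 0.78 and 0.39 µg/mL. Compounds were dissolved in DMSO.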

[5] = system: Mycobacterium tuberculosis; assay: Antimycobacterial activity against Mycobacterium tuberculosis H37Rv ATCC 27294 assessed as growth index at 6.25 ug/mL after 8 days by radiometric method; type: functional; in short: as §1
[6] = system: Mycobacterium tuberculosis; assay: Antimycobacterial activity against Mycobacterium tuberculosis H37Rv ATCC 27294 assessed as growth index at 6.25 ug/mL after 6 days by radiometric method; type: functional; in short: as §1
[7] = system: Mycobacterium tuberculosis; assay: Antimycobacterial activity against Mycobacterium tuberculosis H37Rv ATCC 27294 assessed as growth index at 6.25 ug/mL after 5 days by radiometric method; type: functional; in short: as §1
[8] = system: Mycobacterium tuberculosis; assay: Antimycobacterial activity against Mycobacterium tuberculosis H37Rv ATCC 27294 assessed as growth inhibition at 6.25 ug/mL after 7 to 9 days by radiometric method; type: functional; conditions: read-out: GI
In short: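 Single-concentration screen against H37Rv (ATCC 27294) by the BACTEC 460 radiometric method. Compound was added once at 6.25 µg/mL on day one. […] DMSO was the vehicle.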

[9] = system: Mycobacterium tuberculosis; assay: Antimycobacterial activity against Mycobacterium tuberculosis H37Rv ATCC 27294 assessed as growth index at 6.25 ug/mL after 9 days by radiometric method; type: functional; in short: as §1
[10] = Cytotoxicity against human THP1 cells assessed as cell viability at 10 ug/100 mL after 72 hrs by MTT assay; type: cell-based; conditions: THP-1 cells, read-out: Activity
In short: (§2)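 Monocytic THP-1 cells were seeded at 10,000 cells/100 µL and cultured at 37 °C in 5% CO2. Compounds were added at 1 or 10 µg/100 µL, with medium plus DMSO as live control. After 24 or 72 h, MTT (stock 5 mg/mL) was added for 4 h, then isopropanol. Absorbance was read at 540 nm and reported as percent viability. Triplicates, mean of three readings.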

[11] = system: Mycobacterium tuberculosis; assay: Antimycobacterial activity against Mycobacterium tuberculosis H37Rv ATCC 27294 assessed as growth index at 6.25 ug/mL after 1 day by radiometric method; type: functional; in short: as §1
[12] = Cytotoxicity against human THP1 cells assessed as cell viability at 10 ug/100 mL after 24 hrs by MTT assay; type: cell-based; conditions: THP-1 cells, read-out: Activity; in short: as §2
[13] = system: Mycobacterium tuberculosis; assay: Antimycobacterial activity against Mycobacterium tuberculosis H37Rv ATCC 27294 assessed as growth index at 6.25 ug/mL after 3 days by radiometric method; type: functional; in short: as §1
[14] = Cytotoxicity against human THP1 cells assessed as cell viability at 1 ug/100 mL after 72 hrs by MTT assay; type: cell-based; conditions: THP-1 cells, read-out: Activity; in short: as §2
[15] = Cytotoxicity against human THP1 cells assessed as cell viability at 1 ug/100 mL after 24 hrs by MTT assay; type: cell-based; conditions: THP-1 cells, read-out: Activity; in short: as §2
[16] = system: Mycobacterium tuberculosis; assay: Antimycobacterial activity against Mycobacterium tuberculosis H37Rv ATCC 27294 assessed as growth index at 6.25 ug/mL after 4 days by radiometric method; type: functional; in short: as §1

Structure (SMILES): COC(=O)C(C(=O)n1cccn1)C(c1ccccc1)c1cc2cc(Br)ccc2nc1OC (mixture of isomers)
- inhibition at 6.25 µg/mL [1]: 22%

Structure (SMILES): COc1nc2ccc(Br)cc2cc1C(c1ccccc1)n1cnc([N+](=O)[O-])c1 (centres undefined)
- inhibition at 6.25 µg/mL [1]: 14%

Structure (SMILES): COc1nc2ccc(Br)cc2cc1C(c1ccccc1)N1CCCCC1 (centres undefined)
- inhibition at 6.25 µg/mL [1]: 53%

Structure (SMILES): COC(=O)C(C(=O)N1CCN(c2cccc(C(F)(F)F)c2)CC1)C(c1ccccc1)c1cc2cc(Br)ccc2nc1OC (centres undefined)
- inhibition at 6.25 µg/mL [1]: 8%

Structure (SMILES): COc1nc2ccc(Br)cc2cc1C(c1ccccc1)n1cccn1 (racemic)
- Growth_index [2]: 0
- Growth_index [3]: 0
- MIC [4]: 6.25 µg/mL (≈ 15.9 µM)
- Growth_index [5]: 0
- Growth_index [6]: 0
- Growth_index [7]: 0
- inhibition at 6.25 µg/mL [1]: 99.5%
- inhibition of growth at 6.25 µg/mL [8]: 99.5%
- Growth_index [9]: 0
- viability at 72 h, 10 ug/100 mL [10]: 98%
- Growth_index [11]: 1
- viability at 24 h, 10 ug/100 mL [12]: 75%
- Growth_index [13]: 0
- viability at 72 h, 1 ug/100 mL [14]: 100%
- viability at 24 h, 1 ug/100 mL [15]: 71%
- Growth_index [16]: 0

Structure (SMILES): CCOC(=O)C(c1cccc2ccccc12)C(c1ccccc1)c1cc2cc(Br)ccc2nc1OC (mixture of isomers)
- inhibition at 6.25 µg/mL [1]: 0%

Structure (SMILES): COc1nc2ccc(Br)cc2cc1C(c1ccccc1)n1nnnc1C (centres undefined)
- inhibition at 6.25 µg/mL [1]: 14%

Structure (SMILES): COc1nc2ccc(Br)cc2cc1C(c1ccccc1)N1CCOCC1 (centres undefined)
- inhibition at 6.25 µg/mL [1]: 69%

Structure (SMILES): COc1nc2ccc(Br)cc2cc1C(Nc1ccc2oc(=O)ccc2c1)c1ccccc1 (racemic)
- Growth_index [2]: 27
- Growth_index [3]: 53
- MIC [4]: 6.25 µg/mL (≈ 12.8 µM)
- Growth_index [5]: 53
- Growth_index [6]: 48
- Growth_index [7]: 52
- inhibition at 6.25 µg/mL [1]: 92.5%
- inhibition of growth at 6.25 µg/mL [8]: 92.5%
- Growth_index [9]: 55
- viability at 72 h, 10 ug/100 mL [10]: 100%
- Growth_index [11]: 15
- viability at 24 h, 10 ug/100 mL [12]: 100%
- Growth_index [13]: 37
- viability at 72 h, 1 ug/100 mL [14]: 100%
- viability at 24 h, 1 ug/100 mL [15]: 100%
- Growth_index [16]: 45

Structure (SMILES): CCOC(=O)C1CCN(C(c2ccccc2)c2cc3cc(Br)ccc3nc2OC)CC1 (centres undefined)
- inhibition at 6.25 µg/mL [1]: 16%

Structure (SMILES): COC(=O)C(C(=O)N1CCCC1)C(c1ccccc1)c1cc2cc(Br)ccc2nc1OC (centres undefined)
- inhibition at 6.25 µg/mL [1]: 5%

Structure (SMILES): COc1nc2ccc(Br)cc2cc1C(c1ccccc1)n1ccc2ccccc21 (centres undefined)
- inhibition at 6.25 µg/mL [1]: 8%

Structure (SMILES): COC(=O)C(C(=O)N1CCCCC1)C(c1ccccc1)c1cc2cc(Br)ccc2nc1OC (centres undefined)
- inhibition at 6.25 µg/mL [1]: 11%

Structure (SMILES): COc1nc2ccc(Br)cc2cc1C(NCc1ccncc1)c1ccccc1 (centres undefined)
- inhibition at 6.25 µg/mL [1]: 17%

Structure (SMILES): COC(=O)C(C(=O)N1CCOCC1)C(c1ccccc1)c1cc2cc(Br)ccc2nc1OC (centres undefined)
- inhibition at 6.25 µg/mL [1]: 5%

Structure (SMILES): CCOC(=O)C1CCCN1C(c1ccccc1)c1cc2cc(Br)ccc2nc1OC (centres undefined)
- inhibition at 6.25 µg/mL [1]: 18%

Structure (SMILES): COc1nc2ccc(Br)cc2cc1C(c1ccccc1)N1CCN(c2cccc(C(F)(F)F)c2)CC1 (centres undefined)
- Growth_index [2]: 0
- Growth_index [3]: 0
- MIC [4]: 6.25 µg/mL (≈ 11.2 µM)
- Growth_index [5]: 0
- Growth_index [6]: 0
- Growth_index [7]: 0
- inhibition at 6.25 µg/mL [1]: 100%
- inhibition of growth at 6.25 µg/mL [8]: 100%
- Growth_index [9]: 0
- viability at 72 h, 10 ug/100 mL [10]: 97%
- Growth_index [11]: 1
- viability at 24 h, 10 ug/100 mL [12]: 97%
- Growth_index [13]: 0
- viability at 72 h, 1 ug/100 mL [14]: 100%
- viability at 24 h, 1 ug/100 mL [15]: 87%
- Growth_index [16]: 0

Structure (SMILES): NNC(=O)c1ccncc1 [ISONIAZID]
- inhibition of growth at 6.25 µg/mL [8]: 99.3%

Structure (SMILES): COc1nc2ccc(Br)cc2cc1C(c1ccccc1)n1ccnc1 (racemic)
- Growth_index [2]: 22
- Growth_index [3]: 35
- MIC [4]: 6.25 µg/mL (≈ 15.9 µM)
- Growth_index [5]: 35
- Growth_index [6]: 33
- Growth_index [7]: 34
- inhibition at 6.25 µg/mL [1]: 94.2%
- inhibition of growth at 6.25 µg/mL [8]: 94.2%
- Growth_index [9]: 56
- viability at 72 h, 10 ug/100 mL [10]: 67%
- Growth_index [11]: 12
- viability at 24 h, 10 ug/100 mL [12]: 56%
- Growth_index [13]: 25
- viability at 72 h, 1 ug/100 mL [14]: 67%
- viability at 24 h, 1 ug/100 mL [15]: 74%
- Growth_index [16]: 28
